High-throughput results deposited in PubChem by several laboratories.
UCH37 DUB inh = inhibitors of human UCH37 deubiquitinase, primary screen, biochemical, Ub-AMC cleavage, fluorescence. inhibition, % (test concentration not listed). purified proteasome/UCH37. Ubiquitin carboxyl-terminal hydrolase isozyme L5 (Homo sapiens), Q9Y5K5. actives 0.33% (n = 330,000). AID 588478, 2011;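 active = mean inhibition over replicate wells above about 20%, limit read from the data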;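 note: 0% = compound-free wells with enzyme and 100% = wells lacking proteasome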
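Material: human UCH37 enzyme supplied as purified proteasome complex / Amount: 0.15 nM proteasome as dispensed / Buffer or medium: pH 7.4 Tris-HCl (50 mM) with ovalbumin, ATP-MgCl2, DTT / Times: preincubation 30 min, reaction 25 min, room temperature / Technique: AMC fluorescence from Ub-AMC cleavage, excitation 355 nm, emission 460 nm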
APOBEC3A inh = APOBEC3A ssDNA deaminase inhibitors, primary screen, selectivity assay for APOBEC3G inhibitor project, biochemical, FAM/TAMRA oligo cleavage fluorescence | DNA dC->dU-editing enzyme APOBEC-3A (Homo sapiens), P31941 | recombinant A3A, FAM/TAMRA ssDNA deamination fluorescence | inhibition, % at 20 µM | actives 0.41% (n = 330,000);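 active = at least 40% inhibition at 20 µM here, with at most 30% in a related deaminase screen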;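 note: plate controls were A3A with DMSO for no effect and wells lacking A3A enzyme for full effect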
Target sequence (P31941 whole entry, looked up): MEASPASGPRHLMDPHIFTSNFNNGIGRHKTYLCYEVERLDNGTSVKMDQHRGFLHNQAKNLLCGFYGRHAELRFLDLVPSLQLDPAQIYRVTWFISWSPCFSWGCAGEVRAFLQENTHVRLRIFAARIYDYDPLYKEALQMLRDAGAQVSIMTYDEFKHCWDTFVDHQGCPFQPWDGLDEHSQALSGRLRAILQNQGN
Arr AP2 block = inhibitors of beta-arrestin/AP2 binding, primary screen, biochemical, GPCR trafficking, flow cytometry; actives 0.31% (n = 340,000); AID 504490, 2011; beta-arrestin 1 C-terminal peptide binding to AP2 beta2-adaptin appendage (human); inhibition, % at 10 µM; FITC-arrestin peptide / GST-AP2 beads; AP2 beta2 appendage carries R879A mutation;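 active = inhibition above a set limit, near 3 SD of compounds lacking own fluorescence, cut at about 54% in these data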;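 note: plate controls were DMSO wells for no effect and 5 µM unlabelled arrestin peptide for full effect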
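test system = AP2 appendage R879A on GSH beads | buffer or medium = PBS plus Tween 20 (0.05%) and BSA (0.1%) | incubation = 12 min plus 1 h, RT | detection = bead flow cytometry, FITC channel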
AHR activator = AHR activators, primary screen, cell-based, luminescence, luciferase reporter, human; Aryl hydrocarbon receptor (Homo sapiens), P35869; AHR-responsive luciferase reporter cells; activation, % at 5 µM; actives 2.5% (n = 320,000); AID 2796, 2010; in the data active = activation above about 47%;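 note: 0% = vehicle wells and 100% = reference agonist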
APOBEC3G inh = APOBEC3G DNA deaminase inhibitors, primary screen, biochemical, fluorescence, single-stranded DNA substrate, uHTS. recombinant A3G, ssDNA deamination FAM/TAMRA fluorescence. inhibition, % at 20 µM. actives 0.28% (n = 330,000);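 active = inhibition of at least 40% at 20 µM, with no more than 30% in the related APOBEC3A deaminase screen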;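 note: plate controls were DMSO wells with A3G for no effect and wells lacking A3G enzyme for full effect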
Target sequence (Q9HC16 whole entry, looked up): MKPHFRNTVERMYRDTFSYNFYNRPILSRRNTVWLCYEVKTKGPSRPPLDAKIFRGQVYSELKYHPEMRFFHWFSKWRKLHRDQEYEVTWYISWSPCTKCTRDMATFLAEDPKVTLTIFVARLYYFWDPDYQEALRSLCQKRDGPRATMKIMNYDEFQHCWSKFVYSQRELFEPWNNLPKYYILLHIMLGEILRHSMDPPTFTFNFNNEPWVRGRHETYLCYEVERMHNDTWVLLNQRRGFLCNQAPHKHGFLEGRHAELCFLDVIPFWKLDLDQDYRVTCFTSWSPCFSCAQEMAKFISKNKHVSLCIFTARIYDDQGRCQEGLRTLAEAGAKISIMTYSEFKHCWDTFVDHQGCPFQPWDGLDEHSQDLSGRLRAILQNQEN
PolyA inh = polyadenylation inhibitors in yeast reporter cells, primary screen, luminescence, S. cerevisiae; S. cerevisiae SKY197-pL101 polyadenylation reporter, beta-gal luminescence; efflux-impaired pdr1/pdr3 knockout yeast; score 100 = 6 SD above DMSO; actives 0.02% (n = 300,000); activity score, % at 12 µM;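 active = lowest replicate activity score at least 50, where 100 means six control SD above control mean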;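 note: yeast exposed to compound for 9 h at 30 °C; higher score means more reporter readthrough which indicates perturbed polyadenylation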
The depositor's hits bear a star. In the library only some 3.4% were active in any assay of this set; here they are far more common.

Screening COc1cc(C=NNC(=O)c2ccc([N+](=O)[O-])cc2Cl)cc(Br)c1O returned UCH37 DUB inh 14.
Screening O=C(Cc1nnc(NC(=O)c2ccccc2)s1)N/N=C/c1ccco1 returned APOBEC3A inh -1, Arr AP2 block 1, AHR activator 115*, APOBEC3G inh -4 and PolyA inh 10.
`O=C(NN=Cc1ccco1)c1cc(-c2ccc(Br)s2)[nH]n1` gave UCH37 DUB inh 1.
`Cc1c(C(=O)Nc2nonc2-c2ccc(F)cc2)oc2ccc(F)cc12` gave APOBEC3A inh 0, Arr AP2 block 4, AHR activator 33, APOBEC3G inh -7 and PolyA inh 103*.
Screening O=C(Nc1ccc(S(=O)(=O)NCc2ccccc2)cc1)Nc1ccc2c(c1)OCO2 returned UCH37 DUB inh 4, APOBEC3A inh 5, Arr AP2 block -3, AHR activator 52*, APOBEC3G inh 0 and PolyA inh 3.
For COc1ccc(NC(=O)Nc2cccnc2)cc1 the results were UCH37 DUB inh 0, APOBEC3A inh 1, Arr AP2 block 1, AHR activator 27, APOBEC3G inh -5 and PolyA inh 10.
Screening O=C(/C=C/c1c(Cl)nc2ccccn12)N1CCN(c2ccccc2F)CC1 returned UCH37 DUB inh 6, APOBEC3A inh 0, Arr AP2 block 0, AHR activator -1, APOBEC3G inh -5 and PolyA inh -7.
For Cc1nc2sc(C(c3ccco3)N3CCN(c4ccccc4F)CC3)c(O)n2n1 (configuration not stated) the results were UCH37 DUB inh 6, APOBEC3A inh 2, Arr AP2 block 5, AHR activator -2, APOBEC3G inh -2 and PolyA inh -4.
Screening CN1CCS/C1=C/C=C1/SC(=S)N(Cc2ccccc2)C1=O returned UCH37 DUB inh 11, Arr AP2 block 0, AHR activator 4 and PolyA inh 9.
`COc1cc(/C=N/N(C)c2ccccc2)cc(Cl)c1O` gave APOBEC3A inh 4, Arr AP2 block 12, AHR activator 52*, APOBEC3G inh -3 and PolyA inh -7.
Screening COc1ccc(OC)c(NC(=O)c2cc3ccccc3o2)c1 returned UCH37 DUB inh -9, APOBEC3A inh 5, Arr AP2 block 18, AHR activator 61*, APOBEC3G inh 0 and PolyA inh -12.
`CCOc1ccccc1N(CC(=O)NN=C(C)c1cccc(Br)c1)S(C)(=O)=O` gave UCH37 DUB inh 0.
`CN(C(=O)CON=Cc1ccc(OC(F)F)cc1)C1CCS(=O)(=O)C1` (configuration not stated) gave UCH37 DUB inh 4.
For C=CCOc1ccc(/C=C2\C(=N)N3N=C(S(=O)(=O)CC)SC3=NC2=O)cc1OC the results were UCH37 DUB inh 21*, APOBEC3A inh -5, Arr AP2 block 4, AHR activator 2, APOBEC3G inh -9 and PolyA inh -3.
For Cc1ccccc1-c1nnc(-c2ccc(Cl)cc2)o1 the results were UCH37 DUB inh -1, APOBEC3A inh -4, Arr AP2 block -1, AHR activator 54*, APOBEC3G inh -5 and PolyA inh -23.
`CCCn1c2ccccc2c2nc3ccccc3nc21` gave UCH37 DUB inh -42, APOBEC3A inh 1, Arr AP2 block 3, AHR activator 79*, APOBEC3G inh 1 and PolyA inh -28.
O=C(Nc1ccc(O)c(-c2nc3ccccc3s2)c1)c1cccs1 was read as UCH37 DUB inh 2, APOBEC3A inh -1, Arr AP2 block 14, AHR activator 74*, APOBEC3G inh -6 and PolyA inh 2.
O=C(NNc1nc2cc3c(cc2s1)OCO3)c1cccc(F)c1 was read as UCH37 DUB inh 5, APOBEC3A inh 0, Arr AP2 block 0, AHR activator 77*, APOBEC3G inh -12 and PolyA inh 1.
Screening CCN(CC)c1ccc(C=NNC(=O)c2c(Cl)c(C)nn2C)cc1 returned UCH37 DUB inh -36.
`Cc1ccc(CSCC2Nc3ccc(C(=O)N4CCN(c5cccc(C)c5)C(C)C4)cc3NC2=O)cc1` (configuration not stated) gave APOBEC3A inh -23, AHR activator -1, APOBEC3G inh 46* and PolyA inh -27.
Screening Cc1ccc(NCC(=O)N/N=C/c2cc3ccccc3nc2Cl)cc1 returned APOBEC3A inh -3, Arr AP2 block -3, AHR activator 60*, APOBEC3G inh -5 and PolyA inh -3.
Screening c1coc(-c2nnc(-c3ccco3)nn2)c1 returned UCH37 DUB inh 32*, APOBEC3A inh 98, Arr AP2 block 15, AHR activator 3, APOBEC3G inh 80 and PolyA inh 0.
Screening COc1cccc(C=NNC(=O)CNC(=O)c2cccnc2)c1O returned UCH37 DUB inh 0.
COc1ccc(C)cc1NC(=O)C(OC(=O)CNC(=O)c1cc(C)cc(C)c1)c1ccccc1 (configuration not stated) was read as UCH37 DUB inh 0, APOBEC3A inh -3, Arr AP2 block 18, AHR activator 67*, APOBEC3G inh -6 and PolyA inh 12.
`O=[N+]([O-])c1ccc(NN=Cc2ccc[nH]2)cc1` gave UCH37 DUB inh 0.
For O=c1c2oc3ccccc3c2[nH]c(=S)n1-c1ccccc1 the results were UCH37 DUB inh 3, APOBEC3A inh -1, Arr AP2 block -13, AHR activator 66*, APOBEC3G inh -6 and PolyA inh -16.
Screening O=C1c2ccccc2CC1Sc1nnc(-c2ccncc2)o1 (configuration not stated) returned UCH37 DUB inh 3, APOBEC3A inh -6, Arr AP2 block -5, AHR activator 63*, APOBEC3G inh -4 and PolyA inh 10.
For CC(=NNC(=O)c1cccc(O)c1)c1ccc(NC(=O)Cc2ccccc2)cc1 the results were UCH37 DUB inh 6.
Screening COc1ccccc1NC(=O)c1c([N+](=O)[O-])cnn1C returned UCH37 DUB inh 1, APOBEC3A inh -4, Arr AP2 block -1, AHR activator 61*, APOBEC3G inh -5 and PolyA inh -1.
COc1ccc(C=NNC(=O)c2cc(-c3cccc(C)c3)nc3ccccc23)cc1O was read as UCH37 DUB inh 3.
Screening Cc1ccsc1C=NNC(=O)c1ccc2nc[nH]c2c1 returned UCH37 DUB inh 10.
